Columns and labels:
[1] = biological target: T1, P2X purinoceptor 7 (Homo sapiens) (UniProt Q99572); experiment: Antagonist activity at human P2X7 receptor expressed in HEK293 cells assessed as inhibition of BzATP-induced ethidium bromide uptake at 10 uM after 2 hrs by fluorescence analysis
T1 sequence (whole entry): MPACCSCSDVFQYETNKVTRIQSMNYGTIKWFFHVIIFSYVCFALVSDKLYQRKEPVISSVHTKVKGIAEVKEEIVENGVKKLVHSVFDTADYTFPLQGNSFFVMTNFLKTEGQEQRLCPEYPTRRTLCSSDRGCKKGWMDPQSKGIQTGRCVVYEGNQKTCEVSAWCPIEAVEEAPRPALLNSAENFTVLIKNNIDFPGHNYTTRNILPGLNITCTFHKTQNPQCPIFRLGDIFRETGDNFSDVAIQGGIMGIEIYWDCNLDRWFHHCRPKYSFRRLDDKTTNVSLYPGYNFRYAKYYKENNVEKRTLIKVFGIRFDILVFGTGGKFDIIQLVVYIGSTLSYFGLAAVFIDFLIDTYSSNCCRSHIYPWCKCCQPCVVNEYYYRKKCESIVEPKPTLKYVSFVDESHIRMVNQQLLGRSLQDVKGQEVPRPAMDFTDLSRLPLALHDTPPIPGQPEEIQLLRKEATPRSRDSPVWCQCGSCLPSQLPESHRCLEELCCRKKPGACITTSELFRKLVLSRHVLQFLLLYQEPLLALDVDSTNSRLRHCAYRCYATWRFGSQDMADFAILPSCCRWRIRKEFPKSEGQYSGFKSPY

P2X purinoceptor 7 [2] = biological target: T2, P2X purinoceptor 7 (Homo sapiens, UniProt Q99572); experiment: Antagonist activity at human P2X7 receptor expressed in HEK293 cells assessed as inhibition of BzATP-induced ethidium bromide uptake after 2 hrs by fluorescence analysis; type: functional, cell-based
T2 sequence (Q99572 whole entry): T1 sequence (whole entry)

P2X purinoceptor 7 [3] = biological target: T2, P2X purinoceptor 7; experiment: Antagonist activity at human P2X7 receptor in human THP1 cells assessed as inhibition of BzATP-induced IL-1beta release pretreated for 30 mins before bzATP challenge measured after 30 mins by ELISA
[4] = biological target: T1, P2X purinoceptor 7 (Homo sapiens); experiment: Antagonist activity at human P2X7 receptor expressed in HEK293 cells assessed as inhibition of BzATP-induced ethidium bromide uptake at 20 uM after 2 hrs by fluorescence analysis; type: functional, cell-based
[5] = biological target: T3, P2X purinoceptor 1 (Mus musculus) (UniProt P51576); experiment: Antagonist activity at mouse P2X1 receptor expressed in Xenopus oocytes assessed as reduction in ATP-induced ion current at 10 uM; type: functional, cell-based; design: scale not given: the % may be the effect or the level left; conditions: Oocyte
T3 sequence (whole entry): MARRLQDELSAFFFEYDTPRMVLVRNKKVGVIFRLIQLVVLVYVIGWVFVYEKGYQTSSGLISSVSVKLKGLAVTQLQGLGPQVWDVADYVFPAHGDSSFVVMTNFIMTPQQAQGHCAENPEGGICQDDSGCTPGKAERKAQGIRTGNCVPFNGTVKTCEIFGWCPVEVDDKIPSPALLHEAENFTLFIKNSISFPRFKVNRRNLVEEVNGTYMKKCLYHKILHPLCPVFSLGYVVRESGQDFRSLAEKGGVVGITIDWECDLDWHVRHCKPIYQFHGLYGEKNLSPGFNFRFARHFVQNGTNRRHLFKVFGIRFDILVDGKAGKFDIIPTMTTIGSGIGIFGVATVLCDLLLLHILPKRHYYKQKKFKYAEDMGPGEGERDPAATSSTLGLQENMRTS
Outline: (§1)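 Two-electrode voltage clamp on Xenopus oocytes made to express the receptor by microinjection of capped cRNA. Currents were evoked by 2 μM ATP, and the test compound was given at 10 μM. The read-out is the percent reduction of the ATP-induced ion current.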

[6] = biological target: T4, P2X purinoceptor 3 (Homo sapiens) (UniProt P56373); experiment: Antagonist activity at human P2X3 receptor expressed in Xenopus oocytes assessed as reduction in ATP-induced ion current at 10 uM; type: functional, cell-based; design: scale not given: the % may be the effect or the level left; conditions: Oocyte
T4 sequence (whole entry): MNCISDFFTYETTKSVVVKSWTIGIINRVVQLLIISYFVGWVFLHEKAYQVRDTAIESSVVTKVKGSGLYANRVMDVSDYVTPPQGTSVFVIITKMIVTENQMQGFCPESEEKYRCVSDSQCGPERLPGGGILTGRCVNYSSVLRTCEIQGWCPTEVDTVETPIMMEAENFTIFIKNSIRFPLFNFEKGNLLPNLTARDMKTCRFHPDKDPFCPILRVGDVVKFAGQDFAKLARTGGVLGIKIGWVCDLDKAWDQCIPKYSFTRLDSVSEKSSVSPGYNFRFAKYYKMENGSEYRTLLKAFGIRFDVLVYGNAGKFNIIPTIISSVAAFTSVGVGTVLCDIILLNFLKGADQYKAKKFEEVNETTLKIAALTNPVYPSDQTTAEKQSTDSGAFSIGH
Outline: as §1

| SMILES | inhibition [1] [%] | IC50 (P2X purinoceptor 7 [2]) [nM] | also measured |
| --- | --- | --- | --- |
| O=C(NNc1c(Cl)cncc1Cl)c1cc2ccccc2[nH]1 | < 20 |  |  |
| O=C(Cc1ccccc1)NNc1c(Cl)cncc1Cl |  | 1100 |  |
| O=C(CCc1ccccc1)NNc1ccncc1 | < 20 |  |  |
| O=C(CCCCCCc1ccccc1)NNc1c(Cl)cncc1Cl |  | 950 |  |
| O=C(CCc1ccc(Cl)cc1)NNc1c(Cl)cncc1Cl |  | 1100 |  |
| O=C(CCc1ccc(F)cc1)NNc1c(Cl)cncc1Cl |  | 900 |  |
| O=C(Cc1ccc2ccccc2c1)NNc1c(Cl)cncc1Cl | < 20 |  |  |
| Clc1cncc(Cl)c1NNCCCc1ccccc1 | < 20 |  |  |
| CN(Nc1c(Cl)cncc1Cl)C(=O)CCc1ccccc1 | < 20 |  |  |
| O=C(NCc1ccccc1)NNc1c(Cl)cncc1Cl | < 20 |  |  |
| O=C(Cc1cccc2ccccc12)NNc1c(Cl)cncc1Cl | < 20 |  |  |
| O=C(CCCCc1ccccc1)NNc1c(Cl)cncc1Cl |  | 1200 |  |
| O=C(Cc1ccc(Cl)cc1Cl)NNc1c(Cl)cncc1Cl |  | 2500 |  |
| COc1ccc(CCC(=O)NNc2c(Cl)cncc2Cl)cc1 |  | 1500 |  |
| O=C(NNc1c(Cl)cncc1Cl)C1C2CC3CC(C2)CC1C3 (configuration not stated) |  | 77 | IC50 (P2X purinoceptor 7 [3]): 130 nM |
| O=C(CCC1CCCC1)NNc1c(Cl)cncc1Cl |  | 380 |  |
| O=C(NNc1c(Cl)cncc1Cl)C12CC3CC(CC1C3)C2 |  | 1400 |  |
| O=C(CCc1ccccc1)Nc1c(Cl)cncc1Cl | < 20 |  |  |
| O=C(NNc1c(Cl)cncc1Cl)C1Cc2ccccc21 (racemic) |  | 320 |  |
| O=C(CCc1ccc(O)cc1)NNc1c(Cl)cncc1Cl | < 20 |  |  |
| O=C(/C=C/c1ccccc1)NNc1c(Cl)cncc1Cl | < 20 |  |  |
| O=C(Cc1ccncc1)NNc1c(Cl)cncc1Cl |  |  | inhibition [4]: < 20% |
| O=C(CCC1CCCCC1)NNc1c(Cl)cncc1Cl |  | 130 | IC50 (P2X purinoceptor 7 [3]): 56 nM |
| O=C(CCc1ccccc1)NNc1c(F)cncc1F | < 20 |  |  |

| SMILES | inhibition [1] [%] | IC50 (P2X purinoceptor 7 [2]) [nM] | also measured |
| --- | --- | --- | --- |
| O=C(CCCCCc1ccccc1)NNc1c(Cl)cncc1Cl |  | 1900 |  |
| O=C(CCCc1ccccc1)NNc1c(Cl)cncc1Cl |  | 770 |  |
| O=C(CC1C2CC3CC(C2)CC1C3)NNc1c(Cl)cncc1Cl (configuration not stated) |  | 340 |  |
| O=C(CC1CCCCC1)NNc1c(Cl)cncc1Cl |  | 730 |  |
| O=C(CC1CC2CCC1C2)NNc1c(Cl)cncc1Cl (configuration not stated) |  | 210 |  |
| O=C(CCc1ccccc1)NNc1c(Cl)cncc1Cl |  | 650 | IC50 (P2X purinoceptor 7 [3]): 320 nM |
| CN([C@@H](Cc1ccc(OS(=O)(=O)c2cccc3cnccc23)cc1)C(=O)N1CCN(c2ccccc2)CC1)S(=O)(=O)c1cccc2cnccc12 |  | 280 | IC50 (P2X purinoceptor 7 [3]): 120 nM |
| O=C(NNc1c(Cl)cncc1Cl)c1ccccc1 | < 20 |  |  |
| CC12CC3CC(C)(C1)CC(C(=O)NNc1c(Cl)cncc1Cl)(C3)C2 |  | 13 | Activity [5]: 10%; Activity [6]: 10%; IC50 (P2X purinoceptor 7 [3]): 9.2 nM |
| O=C(CCc1cccc2ccccc12)NNc1c(Cl)cncc1Cl |  | 1200 |  |
| Cc1ccc(CCC(=O)NNc2c(Cl)cncc2Cl)cc1 |  | 1400 |  |
| O=C(NNc1c(Cl)cncc1Cl)C1CC2C=CC1C2 (configuration not stated) | < 20 |  |  |
| O=C(NNc1c(Cl)cncc1Cl)C1CCc2ccccc2C1 (racemic) |  | 1100 |  |
| O=C(CC1CCCCCC1)NNc1c(Cl)cncc1Cl |  | 200 | IC50 (P2X purinoceptor 7 [3]): 42 nM |
| O=C(CCc1ccccc1)NNc1c(Cl)cccc1Cl |  | 1400 |  |
| O=C(CCc1ccccc1)NNc1cc(Cl)nc(Cl)c1 | < 20 |  |  |
| O=C(NNc1c(Cl)cncc1Cl)C1CC2CCC1C2 (configuration not stated) |  | 2800 |  |
| O=C(NNc1c(Cl)cncc1Cl)C1Cc2ccccc2C1 |  | 4200 |  |
| O=C(CCc1ccccc1)NNc1c(F)cccc1F | < 20 |  |  |
| Cc1cccc(C)c1NNC(=O)CCc1ccccc1 |  | 900 |  |
| O=C(NNc1c(Cl)cncc1Cl)OCc1ccccc1 |  | 370 |  |
| O=C(CCCC1CCCCC1)NNc1c(Cl)cncc1Cl |  | 360 |  |
| O=C(NNc1c(Cl)cncc1Cl)C1C2CC3CC(C2)C(Br)C1C3 (configuration not stated) |  | 4.9 | IC50 (P2X purinoceptor 7 [3]): 1.3 nM |
| O=C(Cc1ccc(Cl)cc1)NNc1c(Cl)cncc1Cl |  | 620 |  |

Source: ChEMBL document CHEMBL2046433, “Structure-activity relationships and optimization of 3,5-dichloropyridine derivatives as novel P2X(7) receptor antagonists” (J Med Chem, 2012)
